Experimental data published in the RNAGym collection of RNA variant scans (doi:10.1002/anie.201605470).

B1: Osa-1-4 twister ribozyme (parent)
chain: CCGCCUAACACUGCCAAUGCCGGUCCCAAGCCCGGAUAAAAGUGGAGGGGGCGG

Variants of: B1
Assay: self-cleavage, relative activity (ratio to wild type); higher = more cleavage; co-transcriptional
In short: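 A DNA template for a 54-nucleotide Oryza sativa twister ribozyme was synthesised with 97 % wild-type base and 1 % of each other base at the 48 positions downstream of the cleavage site. It was transcribed in vitro for 2 h at 37 °C, allowing co-transcriptional self-cleavage, then reverse-transcribed with a template-switching oligonucleotide, PCR-amplified and deep-sequenced. Cleavage status was scored from reads with or without upstream sequence. Relative activity is fraction cleaved normalised to wild type.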

Variant | self-cleavage
A7C | 0.04
A7C A8C | 0.07
A7C A8G | 0.05
A7C A8U | 0.06
A7C C9A | 0.09
A7C C9G | 0.04
A7C C9U | 0.02
A7C C11A | 0.06
A7C C11G | 0.04
A7C C11U | 0.05
A7C C14A | 0.04
A7C C14G | 0.03
A7C C14U | 0.04
A7C C15A | 0.04
A7C C15G | 0.07
A7C C15U | 0.04
A7C C20A | 0.06
A7C C20G | 0.01
A7C C20U | 0.06
A7C C21A | 0.06
A7C C21G | 0.01

Variant | self-cleavage
A7C C21U | 0.04
A7C C25A | 0.05
A7C C25G | 0.02
A7C C25U | 0.04
A7C C26A | 0.03
A7C C26G | 0.02
A7C C26U | 0.05
A7C C27A | 0.06
A7C C27G | 0.02
A7C C27U | 0.03
A7C C31A | 0.01
A7C C31G | 0.02
A7C C31U | 0.05
A7C C32A | 0.04
A7C C32G | 0.02
A7C C32U | 0.02
A7C C33A | 0.05
A7C C33G | 0.02
A7C C33U | 0.04
A7C C52A | 0.06
A7C C52G | 0.07

Variant | self-cleavage
A7C C52U | 0.06
A7C G13A | 0.02
A7C G13C | 0.02
A7C G13U | 0.01
A7C G19A | 0.05
A7C G19C | 0.02
A7C G19U | 0.03
A7C G22A | 0.07
A7C G22C | 0.02
A7C G22U | 0.04
A7C G23A | 0.05
A7C G23C | 0.01
A7C G23U | 0.02
A7C G30A | 0.01
A7C G30C | 0.01
A7C G30U | 0.01
A7C G34A | 0.03
A7C G34C | 0.04
A7C G34U | 0.05
A7C G35A | 0.04
A7C G35C | 0.04

Variant | self-cleavage
A7C G35U | 0.05
A7C G42A | 0.04
A7C G42C | 0.03
A7C G42U | 0.02
A7C G44A | 0.05
A7C G44C | 0.05
A7C G44U | 0.05
A7C G45A | 0.03
A7C G45C | 0.01
A7C G45U | 0.02
A7C G47A | 0.04
A7C G47C | 0.02
A7C G47U | 0.03
A7C G48A | 0.02
A7C G48C | 0.02
A7C G48U | 0.01
A7C G49A | 0.02
A7C G49C | 0.01
A7C G49U | 0.02
A7C G50A | 0.04
